Laboratory results from ChEMBL document CHEMBL4266041, “Hydroxybiphenylamide GroEL/ES Inhibitors Are Potent Antibacterials against Planktonic and Biofilm Forms of Staphylococcus aureus” (J Med Chem, 2018).

Experiments:
E. coli GroEL/ES [1] = biological target: T1, E. coli GroEL/ES (Escherichia coli, UniProt P0A6F5); assay: Inhibition of Escherichia coli GroEL expressed in Escherichia coli DH5alpha/Escherichia coli GroES expressed in Escherichia coli BL21 (DE3) assessed as reduction in GroEL/GroES-mediated denatured MDH refolding after 20 to 40 mins by spectrometric analysis
T1 sequence (P0A6F5 whole entry, looked up): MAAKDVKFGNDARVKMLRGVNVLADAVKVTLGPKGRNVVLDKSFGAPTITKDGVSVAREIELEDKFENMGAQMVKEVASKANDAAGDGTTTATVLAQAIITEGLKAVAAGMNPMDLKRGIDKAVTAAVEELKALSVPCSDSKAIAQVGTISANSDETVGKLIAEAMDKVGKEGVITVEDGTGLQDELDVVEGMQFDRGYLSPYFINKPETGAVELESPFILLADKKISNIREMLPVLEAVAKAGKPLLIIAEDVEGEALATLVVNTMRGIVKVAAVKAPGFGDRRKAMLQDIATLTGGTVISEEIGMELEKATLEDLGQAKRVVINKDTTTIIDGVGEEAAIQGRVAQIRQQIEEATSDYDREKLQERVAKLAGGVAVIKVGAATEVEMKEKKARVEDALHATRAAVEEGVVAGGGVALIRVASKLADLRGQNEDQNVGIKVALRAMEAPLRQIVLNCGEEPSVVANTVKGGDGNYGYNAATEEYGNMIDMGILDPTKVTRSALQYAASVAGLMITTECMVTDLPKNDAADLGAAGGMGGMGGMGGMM
Summary of the method: (§1)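 Uses E. coli GroEL/ES with a denatured MDH or rhodanese reporter. GroEL first forms a binary complex with the denatured reporter. Refolding is started by adding ATP and GroES, then reporter enzyme activity is read. DMSO is the negative control. IC50 values from replicate curves are log-averaged after ROUT outlier screening.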

E. coli GroEL/ES [2] = biological target: T1, E. coli GroEL/ES; assay: Inhibition of Escherichia coli GroEL expressed in Escherichia coli DH5alpha/Escherichia coli GroES expressed in Escherichia coli BL21 (DE3) assessed as reduction in GroEL/GroES-mediated denatured rhodanese refolding after 45 mins by spectrometric analysis; summary of the method: as §1
Staphylococcus aureus [3] = assay: Antibacterial activity against Staphylococcus aureus ATCC 25923 after 6 to 8 hrs by bacterial proliferation assay; type: functional, organism-based
[4] = biological target: T2, Thiosulfate sulfurtransferase (Homo sapiens, UniProt Q16762); assay: Inhibition of refolded rhodanese (unknown origin) preincubated with Escherichia coli GroEL/GroES for 60 mins in absence of compound followed by compound addition by spectrometric analysis
T2 sequence (Q16762 whole entry): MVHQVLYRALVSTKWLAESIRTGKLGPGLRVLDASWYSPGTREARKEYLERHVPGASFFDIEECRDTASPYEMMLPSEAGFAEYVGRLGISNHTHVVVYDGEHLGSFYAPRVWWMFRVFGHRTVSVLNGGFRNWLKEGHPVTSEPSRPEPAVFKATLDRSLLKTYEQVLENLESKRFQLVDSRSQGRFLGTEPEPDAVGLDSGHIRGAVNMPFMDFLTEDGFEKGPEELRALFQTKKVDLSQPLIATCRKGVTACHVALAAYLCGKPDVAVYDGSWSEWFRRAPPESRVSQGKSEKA

[5] = Inhibition of refolded MDH (unknown origin) preincubated with Escherichia coli GroEL/GroES for 45 mins in absence of compound followed by compound addition and measured for 20 to 35 mins by spectrometric analysis
Enterococcus faecium = assay: Antibacterial activity against Enterococcus faecium ATCC 19434 after 24 hrs by bacterial proliferation assay; type: functional, organism-based; settings: ATCC 19434, 24 h
Staphylococcus aureus [6] = assay: Antibacterial activity against methicillin-resistant Staphylococcus aureus ATCC BAA-44 after 6 to 8 hrs by bacterial proliferation assay; type: functional, organism-based; settings: Staphylococcus aureus, ATCC BAA-44
Klebsiella pneumoniae = assay: Antibacterial activity against Klebsiella pneumoniae ATCC 13883 after 6 to 8 hrs by bacterial proliferation assay; type: functional, organism-based
Summary of the method: (§2)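 Bacterial growth inhibition in liquid culture. The highest concentration tested was 100 µM. The mean was back-calculated from the average log value. Values above the top concentration were set 0.1 log unit higher.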

Acinetobacter baumannii = assay: Antibacterial activity against Acinetobacter baumannii ATCC 19606 after 24 hrs by bacterial proliferation assay; type: functional, organism-based; settings: ATCC 19606 = CIP 70.34 = JCM 6841, 24 h; summary of the method: as §2
Pseudomonas aeruginosa = assay: Antibacterial activity against Pseudomonas aeruginosa ATCC 10145 after 24 hrs by bacterial proliferation assay; type: functional, organism-based; settings: ATCC 10145, 24 h; summary of the method: as §2
Enterobacter cloacae = assay: Antibacterial activity against Enterobacter cloacae subsp. cloacae ATCC 13047 after 24 hrs by bacterial proliferation assay; type: functional, organism-based; settings: subsp. cloacae ATCC 13047, 24 h; summary of the method: as §2
HSP60/HSP10 = HSP60/HSP10 (Homo sapiens, UniProt P10809); assay: Inhibition of human N-terminal octa-His-tagged HSP60 expressed in Escherichia coli Rosetta(DE3) pLysS/human HSP10 expressed in Escherichia coli Rosetta(DE3) assessed as reduction in HSP60/HSP10-mediated denatured MDH refolding after 40 to 60 mins by spectrometric analysis
HSP60/HSP10, sequence (P10809 whole entry): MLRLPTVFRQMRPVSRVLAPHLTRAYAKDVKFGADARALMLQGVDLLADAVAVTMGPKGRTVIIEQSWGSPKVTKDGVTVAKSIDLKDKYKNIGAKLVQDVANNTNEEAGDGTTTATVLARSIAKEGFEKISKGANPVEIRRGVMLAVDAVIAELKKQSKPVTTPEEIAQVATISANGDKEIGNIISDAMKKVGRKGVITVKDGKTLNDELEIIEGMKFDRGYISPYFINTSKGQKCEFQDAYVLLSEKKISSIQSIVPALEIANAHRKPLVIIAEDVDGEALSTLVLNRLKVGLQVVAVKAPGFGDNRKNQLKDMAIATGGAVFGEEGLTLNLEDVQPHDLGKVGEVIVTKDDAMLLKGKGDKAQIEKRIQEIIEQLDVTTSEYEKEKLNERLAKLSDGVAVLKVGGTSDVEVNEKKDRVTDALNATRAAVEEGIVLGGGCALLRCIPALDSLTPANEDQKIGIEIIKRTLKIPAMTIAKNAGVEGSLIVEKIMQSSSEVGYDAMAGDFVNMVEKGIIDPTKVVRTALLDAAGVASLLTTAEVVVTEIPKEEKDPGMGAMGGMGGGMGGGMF
HSP60/HSP10, sequence (P61604 whole entry, further chain): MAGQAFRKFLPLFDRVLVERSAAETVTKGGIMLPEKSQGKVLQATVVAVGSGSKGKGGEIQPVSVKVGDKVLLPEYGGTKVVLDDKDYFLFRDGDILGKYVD
Summary of the method: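 Human HSP60/10 refolding of denatured MDH, run the same way as the GroEL/ES-dMDH assay. A binary complex of chaperonin and denatured MDH is formed, and refolding is started with ATP and HSP10. MDH activity is the read-out. DMSO is the negative control. IC50 values from replicate curves are log-averaged after ROUT outlier screening.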

[7] = Cytotoxicity against human THLE3 cells assessed as reduction in cell viability after 48 hrs by Alamar Blue reporter assay; settings: 48 h
HEK293 = assay: Cytotoxicity against HEK293 cells assessed as reduction in cell viability after 48 hrs by Alamar Blue reporter assay; settings: human, hek293, 48 h

SMILES: O=C(Nc1cccc(Cl)c1)c1cc(Br)cc(Br)c1
- IC50 (E. coli GroEL/ES [1]): > 100 µM
- IC50 (E. coli GroEL/ES [2]): > 100 µM
- EC50 (Staphylococcus aureus [3]): 14 µM
- IC50 [4]: > 100 µM
- IC50 [5]: > 63 µM
- EC50 (Enterococcus faecium): > 100 µM
- EC50 (Staphylococcus aureus [6]): 12 µM
- EC50 (Klebsiella pneumoniae): > 100 µM
- EC50 (Acinetobacter baumannii): > 100 µM
- EC50 (Pseudomonas aeruginosa): > 100 µM
- EC50 (Enterobacter cloacae): > 100 µM
- IC50 (HSP60/HSP10): > 100 µM
- CC50 [7]: 45 µM
- CC50 (HEK293): 53 µM

SMILES: COc1ccccc1C(=O)Nc1cccc(Cl)c1
- IC50 (E. coli GroEL/ES [1]): > 100 µM
- IC50 (E. coli GroEL/ES [2]): > 100 µM
- EC50 (Staphylococcus aureus [3]): > 100 µM
- IC50 [4]: > 100 µM
- IC50 [5]: > 63 µM
- EC50 (Enterococcus faecium): > 100 µM
- EC50 (Staphylococcus aureus [6]): > 100 µM
- EC50 (Klebsiella pneumoniae): > 100 µM
- EC50 (Acinetobacter baumannii): > 100 µM
- EC50 (Pseudomonas aeruginosa): > 100 µM
- EC50 (Enterobacter cloacae): > 100 µM
- IC50 (HSP60/HSP10): > 100 µM
- CC50 [7]: > 100 µM
- CC50 (HEK293): > 100 µM

SMILES: O=C(Nc1ccccc1)c1ccccc1O [SALICYLANILIDE]
- IC50 (E. coli GroEL/ES [1]): > 100 µM
- IC50 (E. coli GroEL/ES [2]): > 100 µM
- EC50 (Staphylococcus aureus [3]): 28 µM
- IC50 [4]: > 100 µM
- IC50 [5]: > 63 µM
- EC50 (Enterococcus faecium): > 100 µM
- EC50 (Staphylococcus aureus [6]): 51 µM
- EC50 (Klebsiella pneumoniae): > 100 µM
- EC50 (Acinetobacter baumannii): > 100 µM
- EC50 (Pseudomonas aeruginosa): > 100 µM
- EC50 (Enterobacter cloacae): > 100 µM
- IC50 (HSP60/HSP10): > 100 µM
- CC50 [7]: 68 µM
- CC50 (HEK293): > 100 µM

SMILES: Cc1cc(C(C#N)c2ccc(Cl)cc2)c(Cl)cc1NC(=O)c1cc(I)cc(I)c1O (stereo unspecified) [CLOSANTEL]
- IC50 (E. coli GroEL/ES [1]): 2.2 µM
- IC50 (E. coli GroEL/ES [2]): 1.5 µM
- EC50 (Staphylococcus aureus [3]): 0.47 µM
- IC50 [4]: > 100 µM
- IC50 [5]: 6.1 µM
- EC50 (Enterococcus faecium): 1.2 µM
- EC50 (Staphylococcus aureus [6]): 0.47 µM
- EC50 (Klebsiella pneumoniae): > 100 µM
- EC50 (Acinetobacter baumannii): > 100 µM
- EC50 (Pseudomonas aeruginosa): > 100 µM
- EC50 (Enterobacter cloacae): > 100 µM
- IC50 (HSP60/HSP10): 2.5 µM
- CC50 [7]: 52 µM
- CC50 (HEK293): 75 µM

SMILES: O=C(Nc1ccc(Sc2nc3ccccc3s2)cc1)c1cccc(Br)c1
- IC50 (E. coli GroEL/ES [1]): > 100 µM
- IC50 (E. coli GroEL/ES [2]): > 100 µM
- EC50 (Staphylococcus aureus [3]): > 100 µM
- IC50 [4]: > 100 µM
- IC50 [5]: > 63 µM
- EC50 (Enterococcus faecium): > 100 µM
- EC50 (Staphylococcus aureus [6]): > 100 µM
- EC50 (Klebsiella pneumoniae): > 100 µM
- EC50 (Acinetobacter baumannii): > 100 µM
- EC50 (Pseudomonas aeruginosa): > 100 µM
- EC50 (Enterobacter cloacae): > 100 µM
- IC50 (HSP60/HSP10): > 100 µM
- CC50 [7]: 82 µM
- CC50 (HEK293): 74 µM

SMILES: O=C(Nc1ccccc1)c1cc(Br)cc(Br)c1
- IC50 (E. coli GroEL/ES [1]): > 100 µM
- IC50 (E. coli GroEL/ES [2]): > 100 µM
- EC50 (Staphylococcus aureus [3]): > 100 µM
- IC50 [4]: > 100 µM
- IC50 [5]: > 63 µM
- EC50 (Enterococcus faecium): > 100 µM
- EC50 (Staphylococcus aureus [6]): > 100 µM
- EC50 (Klebsiella pneumoniae): > 100 µM
- EC50 (Acinetobacter baumannii): > 100 µM
- EC50 (Pseudomonas aeruginosa): > 100 µM
- EC50 (Enterobacter cloacae): > 100 µM
- IC50 (HSP60/HSP10): > 100 µM
- CC50 [7]: > 100 µM
- CC50 (HEK293): > 100 µM

SMILES: O=C(Nc1ccc(Sc2nc3ccccc3s2)c(Cl)c1)c1cccc(Br)c1
- IC50 (E. coli GroEL/ES [1]): > 100 µM
- IC50 (E. coli GroEL/ES [2]): > 100 µM
- EC50 (Staphylococcus aureus [3]): > 100 µM
- IC50 [4]: > 100 µM
- IC50 [5]: > 63 µM
- EC50 (Enterococcus faecium): > 100 µM
- EC50 (Staphylococcus aureus [6]): > 100 µM
- EC50 (Klebsiella pneumoniae): > 100 µM
- EC50 (Acinetobacter baumannii): > 100 µM
- EC50 (Pseudomonas aeruginosa): > 100 µM
- EC50 (Enterobacter cloacae): > 100 µM
- IC50 (HSP60/HSP10): > 100 µM
- CC50 [7]: 88 µM
- CC50 (HEK293): > 100 µM

SMILES: O=C(Nc1ccc(Sc2nc3ccccc3s2)c(Cl)c1)c1cc(Br)cc(Br)c1
- IC50 (E. coli GroEL/ES [1]): > 100 µM
- IC50 (E. coli GroEL/ES [2]): > 100 µM
- EC50 (Staphylococcus aureus [3]): > 100 µM
- IC50 [4]: > 100 µM
- IC50 [5]: > 63 µM
- EC50 (Enterococcus faecium): > 100 µM
- EC50 (Staphylococcus aureus [6]): > 100 µM
- EC50 (Klebsiella pneumoniae): > 100 µM
- EC50 (Acinetobacter baumannii): > 100 µM
- EC50 (Pseudomonas aeruginosa): > 100 µM
- EC50 (Enterobacter cloacae): > 100 µM
- IC50 (HSP60/HSP10): > 100 µM
- CC50 [7]: > 100 µM
- CC50 (HEK293): > 100 µM

SMILES: COc1ccc(Br)cc1C(=O)Nc1ccccc1
- IC50 (E. coli GroEL/ES [1]): > 100 µM
- IC50 (E. coli GroEL/ES [2]): > 100 µM
- EC50 (Staphylococcus aureus [3]): > 100 µM
- IC50 [4]: > 100 µM
- IC50 [5]: > 63 µM
- EC50 (Enterococcus faecium): > 100 µM
- EC50 (Staphylococcus aureus [6]): > 100 µM
- EC50 (Klebsiella pneumoniae): > 100 µM
- EC50 (Acinetobacter baumannii): > 100 µM
- EC50 (Pseudomonas aeruginosa): > 100 µM
- EC50 (Enterobacter cloacae): > 100 µM
- IC50 (HSP60/HSP10): > 100 µM
- CC50 [7]: > 100 µM
- CC50 (HEK293): > 100 µM
